Laboratory results as given in ChEMBL document CHEMBL3853270, “Influence of Birch Bark Triterpenes on Keratinocytes and Fibroblasts from Diabetic and Nondiabetic Donors” (2016).
Calls of active or inactive are those of the source. No cut-off for these calls is given here.

How the values were obtained:
Type in all cases: functional
Keratinocyte [1] = assay: Effect on transcription factor related gene expression in diabetic adult human primary keratinocytes assessed as JUN mRNA levels at 9.81 uM after 6 hrs by qPCR analysis
Keratinocyte [2] = assay: Effect on cellular connection related gene expression in diabetic adult human primary keratinocytes assessed as GJB2 mRNA levels at 9.81 uM after 6 hrs by qPCR analysis
Keratinocyte [3] = assay: Effect on cellular connection related gene expression in non-diabetic young human primary keratinocytes assessed as CLDN4 mRNA levels at 9.81 uM after 6 hrs by qPCR analysis
Fibroblast [4] = assay: Effect on antiinflammatory related gene expression in diabetic adult human primary fibroblasts assessed as NFKBIA mRNA levels at 9.81 uM after 6 hrs by qPCR analysis
Method in brief: (§1)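 Primary dermal fibroblasts from one nondiabetic young, one nondiabetic adult and one diabetic adult donor; 320 000 cells per sample, 6 h at 1.96 or 9.81 μM. RNA measured on a high-throughput qPCR chip. Fold change versus 0.1% DMSO control, four independent experiments, SD, one-way ANOVA with Bonferroni post-test.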

Fibroblast [5] = assay: Effect on pro-inflammatory related gene expression in non-diabetic young human primary fibroblasts assessed as IL1B mRNA levels at 9.81 uM after 6 hrs by qPCR analysis
Fibroblast [6] = assay: Effect on chemokines related gene expression in non-diabetic young human primary fibroblasts assessed as WDR26 mRNA levels at 9.81 uM after 6 hrs by qPCR analysis
Method in brief: (§2)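 Primary human dermal fibroblasts (young or adult nondiabetic, adult diabetic donor) were treated for 6 h against a 0.1% DMSO solvent control. RNA from 320 000 cells per sample was measured by Fluidigm Biomark high-throughput qPCR. Values are fold change relative to solvent control, from four independent experiments, with SD. One-way ANOVA with Bonferroni post-test was applied.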

Fibroblast [7] = assay: Effect on growth factors related gene expression in non-diabetic young human primary fibroblasts assessed as FGF2 mRNA levels at 1.96 uM after 6 hrs by qPCR analysis; method in brief: as §2
Keratinocyte [8] = assay: Effect on MMP1 mRNA expression levels in non-diabetic adult human primary keratinocytes at 9.81 uM after 6 hrs by qPCR analysis
Method in brief: (§3)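 Primary keratinocytes from nondiabetic young and adult and diabetic adult donors; 400 000 cells per sample, 6 h exposure at 1.96 or 9.81 μM. RNA extracted and read on a high-throughput qPCR chip. Results are fold change versus 0.1% DMSO solvent control from 5−7 independent experiments over two donors per group, SD, one-way ANOVA with Bonferroni post-test.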

Keratinocyte [9] = assay: Effect on antiinflammatory related gene expression in diabetic adult human primary keratinocytes assessed as NFKBIA mRNA levels at 1.96 uM after 6 hrs by qPCR analysis; method in brief: as §3
Fibroblast [10] = assay: Effect on adhesion molecules related gene expression in diabetic adult human primary fibroblasts assessed as VCAM1 mRNA levels at 9.81 uM after 6 hrs by qPCR analysis
Method in brief: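 Dermal fibroblasts from nondiabetic adult and diabetic adult donors, exposed for 6 h at 1.96 or 9.81 μM. ICAM-1 and VCAM-1 mRNA measured by standard qRT-PCR, n = 3. Fold change versus 0.1% DMSO control, SD, one-way ANOVA with Bonferroni post-test.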

Fibroblast [11] = assay: Effect on growth factors related gene expression in non-diabetic adult human primary fibroblasts assessed as FGF2 mRNA levels at 9.81 uM after 6 hrs by qPCR analysis; method in brief: as §2
Fibroblast [12] = assay: Effect on chemokines related gene expression in non-diabetic adult human primary fibroblasts assessed as WDR26 mRNA levels at 9.81 uM after 6 hrs by qPCR analysis
Fibroblast [13] = assay: Effect on MMP1 mRNA expression levels in diabetic adult human primary fibroblasts at 9.81 uM after 6 hrs by qPCR analysis; method in brief: as §1
Keratinocyte [14] = assay: Effect on transcription factor related gene expression in non-diabetic adult human primary keratinocytes assessed as JUN mRNA levels at 1.96 uM after 6 hrs by qPCR analysis
Fibroblast [15] = assay: Effect on chemokines related gene expression in non-diabetic adult human primary fibroblasts assessed as IL8 mRNA levels at 1.96 uM after 6 hrs by qPCR analysis
[16] = Effect on wound healing activity in diabetic adult human primary keratinocytes assessed as upregulation of IL1RA protein levels at 1.96 uM after 24 hrs by bead-based suspension array analysis; details: Keratinocyte
Keratinocyte [17] = assay: Effect on antioxidant related gene expression in non-diabetic adult human primary keratinocytes assessed as SOD2 mRNA levels at 1.96 uM after 6 hrs by qPCR analysis
Fibroblast [18] = assay: Effect on antiinflammatory related gene expression in non-diabetic adult human primary fibroblasts assessed as NFKBIA mRNA levels at 1.96 uM after 6 hrs by qPCR analysis; method in brief: as §1
Keratinocyte [19] = assay: Effect on pro-inflammatory related gene expression in non-diabetic young human primary keratinocytes assessed as IL6 mRNA levels at 1.96 uM after 6 hrs by qPCR analysis
Keratinocyte [20] = assay: Effect on pro-inflammatory related gene expression in non-diabetic adult human primary keratinocytes assessed as TNF mRNA levels at 1.96 uM after 6 hrs by qPCR analysis
[21] = Effect on wound healing activity in non-diabetic adult human primary keratinocytes assessed as upregulation of soluble E-selectin protein levels at 1.96 uM after 24 hrs by bead-based suspension array analysis; details: Keratinocyte
Keratinocyte [22] = assay: Effect on antioxidant related gene expression in non-diabetic adult human primary keratinocytes assessed as SOD2 mRNA levels at 9.81 uM after 6 hrs by qPCR analysis
Keratinocyte [23] = assay: Effect on pro-inflammatory related gene expression in diabetic adult human primary keratinocytes assessed as TNF mRNA levels at 1.96 uM after 6 hrs by qPCR analysis
Fibroblast [24] = assay: Effect on antiinflammatory related gene expression in non-diabetic young human primary fibroblasts assessed as NFKBIA mRNA levels at 1.96 uM after 6 hrs by qPCR analysis; method in brief: as §1
Fibroblast [25] = assay: Effect on pro-inflammatory related gene expression in non-diabetic young human primary fibroblasts assessed as PTGS2 mRNA levels at 9.81 uM after 6 hrs by qPCR analysis
Fibroblast [26] = assay: Effect on pro-inflammatory related gene expression in non-diabetic young human primary fibroblasts assessed as IL1R1 mRNA levels at 9.81 uM after 6 hrs by qPCR analysis
Keratinocyte [27] = assay: Effect on MMP1 mRNA expression levels in diabetic adult human primary keratinocytes at 9.81 uM after 6 hrs by qPCR analysis; method in brief: as §3
Fibroblast [28] = assay: Effect on antiinflammatory related gene expression in non-diabetic young human primary fibroblasts assessed as NFKBIA mRNA levels at 9.81 uM after 6 hrs by qPCR analysis; method in brief: as §1
Keratinocyte [29] = assay: Effect on growth factor related gene expression in diabetic adult human primary keratinocytes assessed as VEGFA mRNA levels at 9.81 uM after 6 hrs by qPCR analysis
Method in brief: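 Primary human keratinocytes (nondiabetic young or adult, diabetic adult donors) were exposed to compound for 6 h, with 0.1% DMSO as solvent control. Total RNA came from 400 000 cells per sample and was assayed on a Fluidigm Biomark high-throughput qPCR chip. Results are fold change vs solvent control, from 2−4 independent experiments on two donors per group, with SD. Groups were compared by one-way ANOVA with Bonferroni post-test.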

C=C(C)[C@@H]1CC[C@]2(CO)CC[C@]3(C)[C@H](CC[C@@H]4[C@@]5(C)CC[C@H](O)C(C)(C)[C@@H]5CC[C@]43C)[C@@H]12 [BETULIN]
fold change (FC) (Keratinocyte [1]): 1.7 | fold change (FC) (Keratinocyte [2]): 0.9 | fold change (FC) (Keratinocyte [3]): 1.9 | fold change (FC) (Fibroblast [4]): 1.4 | fold change (FC) (Fibroblast [5]): 5.7 | fold change (FC) (Fibroblast [6]): 1.4 | fold change (FC) (Fibroblast [7]): 1.7 | fold change (FC) (Keratinocyte [8]): 1 | fold change (FC) (Keratinocyte [9]): 1.2 | fold change (FC) (Fibroblast [10]): 1.3 | fold change (FC) (Fibroblast [11]): 3.4 | fold change (FC) (Fibroblast [12]): 1.3 | fold change (FC) (Fibroblast [13]): 0.6 | fold change (FC) (Keratinocyte [14]): 1.3 | fold change (FC) (Fibroblast [15]): 702 | Activity [16]: Active | fold change (FC) (Keratinocyte [17]): 1.3 | fold change (FC) (Fibroblast [18]): 7.5 | fold change (FC) (Keratinocyte [19]): 3.6 | fold change (FC) (Keratinocyte [20]): 3.8 | Activity [21]: Active | fold change (FC) (Keratinocyte [22]): 1.6 | fold change (FC) (Keratinocyte [23]): 5.3 | fold change (FC) (Fibroblast [24]): 2.9 | fold change (FC) (Fibroblast [25]): 14.7 | fold change (FC) (Fibroblast [26]): 3.9 | fold change (FC) (Keratinocyte [27]): 1.8 | fold change (FC) (Fibroblast [28]): 3.2 | fold change (FC) (Keratinocyte [29]): 2.2
